Most compounds without a hit are left out; they make up all but 3.1% or so of the library.
Insulin prom up: MIN6 insulin promoter up-regulation; 190,000 tested, 0.3% active; z-score at 5 µM; MIN6 insulin promoter-GFP reporter, high-content imaging; hits give high values;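 active = z-score above 3 at 5 µM with at least 500 cells counted in the well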
Yeast growth inh: yeast BB579 growth reduction in restrictive medium | S. cerevisiae BB579 growth, OD615, 48 h | AID 804 | 140,000 tested, 0.51% active | inhibition, % at 10 µM;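 active = inhibition above a set limit, 3 SD over the mean compound inhibition, cut at about 44% in these data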
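Test system: Saccharomyces cerevisiae DeaD strain BB579, replicative lifespan model yeast | Buffer or medium: Restrictive CSMM-D medium | Doses: One dose, 10 µM compound with 0.25% DMSO | Incubation: 48 h exposure, 30 °C | Detection: Culture absorbance at 615 nm | Control set: Amphotericin B at 10 µg/mL as positive control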
Yeast life ext: extends the lifespan of yeast | S. cerevisiae growth with nicotinamide, OD615; deaD strain in restrictive glucose medium | inhibition of the nicotinamide effect, % at 10 µM | 130,000 tested, 0.68% active | AID 775;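 active = inhibition above a set limit, placed 3 SD over the median of all compounds, cut at about 26% in these data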;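 note: 0% = nicotinamide-treated wells and 100% = cells grown without nicotinamide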
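Assay system: DeaD-strain S. cerevisiae. Medium: CSMM-D glucose medium, restrictive. Reagent: nicotinamide, 1.5 mM, co-present with compound. Compound: 10 µM single point, 0.25% DMSO. Schedule: culture preincubation 4 h, compound exposure 48 h, both 30 °C. Detection: absorbance at 615 nm.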
INS promoter inh: TRM-6 insulin promoter activity inhibition; inhibition, % at 2 µM; AID 1273; TRM-6 cells (human fetal islet line), insulin promoter-eGFP reporter, imaging; reporter expression induced with tamoxifen; 130,000 tested, 0.9% active;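 active = inhibition above the mean plus 3 SD, with well images judged a real hit on visual review, cut at about 60% in these data, passing the limit was not always enough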
RAM network inh: yeast RAM network inhibition | S. cerevisiae dse1pr::URA3 reporter, 5-FOA growth OD615, 2 d; analog-sensitive cbk1-as2 kinase mutant strain | 190,000 tested, 1.8% active | inhibition, % at 50 µM;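 active = inhibition above a set limit, 3 SD over mean compound inhibition, cut at about 8.4% in these data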;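 note: 0% = DMSO-only wells with no growth and 100% = 10 µM 1-NA-PP1 full growth; inhibition rescues growth on 5-FOA so higher OD means more RAM inhibition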
* marks the source's active call; other numbers are inactive results.

How did Cc1ccc(O)c(C(=O)CC(=O)c2cccc(F)c2)c1 do in these assays?
Insulin prom up: 0.09; Yeast growth inh: 51.1*; Yeast life ext: -3.7; INS promoter inh: -151.8; RAM network inh: 0.1

How did O=C(O)CCCCCCCCCCCc1ccccc1 do in these assays?
Insulin prom up: 0.18; INS promoter inh: 20.0; RAM network inh: 0.7

How did COc1ccc(/C=N/NC(=O)CSc2nnc(CCCc3ccc(OC)c(C)c3)o2)cc1 do in these assays?
Yeast growth inh: -37.4; Yeast life ext: -0.8; INS promoter inh: 34.3; RAM network inh: 10.3*

What do the screens show for `COc1ccc2c(C(=O)CN3CCSCC3)c[nH]c2c1`?
Insulin prom up: 0.07

How did CC(/C=N/n1c(COc2ccccc2)n[nH]c1=S)=C\c1ccccc1 do in these assays?
Insulin prom up: 0.26; Yeast growth inh: -2.0; Yeast life ext: -11.4; INS promoter inh: -34.5; RAM network inh: 8.4*

Results for COC(=O)c1ccccc1NC(=O)C/C(C)=N/NC(=O)CC#N ?
Insulin prom up: 2.45; INS promoter inh: 71.4*; RAM network inh: 1.4

How did CCOc1cc(N2CCOCC2)c(OCC)cc1NC(=O)c1ccc(OC)cc1 do in these assays?
Insulin prom up: 0.01; INS promoter inh: 7.3; RAM network inh: 2.5

Results for O=C1Nc2cc3c(cc2Sc2ccccc21)OCCO3 ?
Insulin prom up: -0.19; Yeast growth inh: -31.9; Yeast life ext: -17.2; INS promoter inh: 90.0*; RAM network inh: 0.4

Results for Cc1cc(C)c2c(N=NN3CCOCC3)[nH]nc2n1 ?
Insulin prom up: -0.44; Yeast growth inh: 66.3*; Yeast life ext: -4.1; RAM network inh: -1.1

How did Cc1ccccc1C(=O)NN1C(=O)CSC1=S do in these assays?
Insulin prom up: 0.39; Yeast growth inh: -15.7; Yeast life ext: 13.9; INS promoter inh: 27.6; RAM network inh: 0.5

Results for Cc1ccc(CNS(=O)(=O)NCc2cccs2)cc1 ?
Insulin prom up: -0.21; INS promoter inh: 76.9*; RAM network inh: -0.1

How did O=C(NCc1ccco1)c1cc2ccccc2c(=O)o1 do in these assays?
Insulin prom up: 2.69; Yeast growth inh: 14.4; Yeast life ext: -4.8; INS promoter inh: 78.6*; RAM network inh: 0.5

Results for CN(Cc1c(O)ccc2c1oc(=O)c1ccccc12)C1CCCCC1 ?
Insulin prom up: -1.27; Yeast growth inh: -23.3; Yeast life ext: 46.2*; RAM network inh: -0.8

Results for O=[N+]([O-])c1ccc(Sc2nccn2Cc2ccccc2)c([N+](=O)[O-])c1 ?
Insulin prom up: 0.24; Yeast growth inh: 3.8; Yeast life ext: 4.7; INS promoter inh: 15.9; RAM network inh: 2.2

How did CC1(C)CC(=O)c2cc(N=C/C(C(=O)c3ccccc3)=C(\O)c3ccccc3)c(=O)oc2C1 do in these assays?
Insulin prom up: 0.04; RAM network inh: 3.8

What do the screens show for `Nn1c(-c2cccs2)nc2sc3c(c2c1=O)CCCC3`?
Yeast growth inh: -10.8; Yeast life ext: -25.5; INS promoter inh: 15.2; RAM network inh: 9.0*

What do the screens show for `Nc1c(C(=O)NCc2ccc3c(c2)OCO3)c2nc3ccccc3nc2n1CCCN1CCOCC1`?
Insulin prom up: -1.34; Yeast growth inh: -35.9; Yeast life ext: -24.8; RAM network inh: 9.8*

How did COc1cc(NC(=O)COC(=O)CNC(=O)c2cc(C)cc(C)c2)c(C)cc1[N+](=O)[O-] do in these assays?
Insulin prom up: 0.06; Yeast growth inh: -27.3; Yeast life ext: -0.1; INS promoter inh: 0.0; RAM network inh: -0.9

How did O=c1c(-c2nc3ccccc3s2)cccn1Cc1ccc(Cl)cc1 do in these assays?
Yeast growth inh: -13.4; Yeast life ext: -9.6; INS promoter inh: -3.3; RAM network inh: 3.2

How did c1cnn(-c2cncc(-n3cccn3)n2)c1 do in these assays?
Insulin prom up: 0.37; RAM network inh: -0.5

Results for COc1ccc(C(=O)CCC(=O)Nc2cccnc2)cc1 ?
Insulin prom up: 0.81; INS promoter inh: -58.3; RAM network inh: 0.0

Results for O=C(COC(=O)c1ccncc1)Nc1ccccc1 ?
Insulin prom up: 0.03; INS promoter inh: 44.4; RAM network inh: 1.6

What do the screens show for `CC(=O)N(Cc1ccccc1)Cc1cn(CCC#N)nc1-c1cccc([N+](=O)[O-])c1`?
Insulin prom up: -0.1; INS promoter inh: -25.0; RAM network inh: 1.1

Results for CCn1c(SCC(=O)OC(C)C)nnc1-c1ccccc1OC ?
Insulin prom up: -0.57; RAM network inh: -0.6
